Assay results reported in ChEMBL document CHEMBL1152467, “Pharmacokinetics and pharmacodynamics of piperaquine in a murine malaria model” (Antimicrob Agents Chemother, 2008).
Activity calls are given as the source filed them. The calls are words filed in the database; no cut-off is given here.

How the values were obtained:
Plasmodium berghei [1] = experiment: Antiparasitic activity as reduced parasitaemia after 36 hrs against Plasmodium berghei ANKA infected Swiss mice (Mus musculus) at 30 mg/kg intraperitoneal dosed 64 hrs post infection; format: functional
Summary of the method: (§1)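 Male Swiss mice were infected i.p. with 10^7 P. berghei ANKA-parasitized erythrocytes. At 64 h (3-5% parasitemia) they received a single i.p. dose of piperaquine phosphate suspension: 300, 900 or 2,700 μg in 100 μl (about 10, 30, 90 mg/kg). Parasitemia came from May-Grünwald Giemsa tail-blood thin films, counting 30-100 fields (detection limit about 0.002%). Groups had 13-14 mice; controls had 8.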

Plasmodium berghei [2] = experiment: Antiparasitic activity as parasitaemia against Plasmodium berghei ANKA infected Swiss mice (Mus musculus) at 30 mg/kg intraperitoneal dose 64 hrs post infection; format: functional; summary of the method: as §1
[3] = Plasma concentration in Swiss mice (Mus musculus) infected with Plasmodium berghei ANKA at 90 mg/kg, intraperitoneally administered 64 hrs after infection measured after 60 days; format: ADME, organism-based; set-up: dose 90 mg/kg, route intraperitoneal; settings: ip
Summary of the method: (§2)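 P. berghei ANKA-infected male Swiss mice (10^7 parasitized erythrocytes i.p.) got one i.p. dose of 2,700 μg piperaquine phosphate (about 90 mg/kg) in glycerol/phosphate buffer/polysorbate 80 suspension, 64 h post-inoculation. Cardiac blood was drawn from 5 mice per time point, 0 h to […]. Plasma piperaquine was measured by HPLC, with concentrations normalized to 90 mg/kg. Noncompartmental and two-compartment fits (1/y2 weighting) used group means.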

Plasmodium berghei [4] = experiment: Antiparasitic activity as survival at day 30 against Plasmodium berghei ANKA infected Swiss mice (Mus musculus) at 10 mg/kg intraperitoneal dose 64 hrs post infection; format: functional
Summary of the method: (§3)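 Male Swiss mice (5–6 weeks) inoculated i.p. with 10^7 P. berghei ANKA-parasitized erythrocytes. At 64 h (3–5% parasitemia), each received a single i.p. 100 μl PQP suspension in 50% glycerol, 30% phosphate buffer (pH 7.1) and 20% polysorbate 80. Parasitemia was followed on tail-vein Giemsa smears. Mice were euthanized at >40% parasitemia or >10% weight loss within 24 h. Groups of 14 treated, 8 controls.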

[5] = Terminal half life in human children; format: ADME, organism-based; settings: in vivo, read-out: beta t1/2 (converted)
[6] = Plasma concentration in Swiss mice (Mus musculus) infected with Plasmodium berghei ANKA at 90 mg/kg, intraperitoneally administered 64 hrs after infection measured after 30 days; format: ADME, organism-based; set-up: dose 90 mg/kg, route intraperitoneal; settings: ip; summary of the method: as §2
[7] = Plasma concentration in Swiss mice (Mus musculus) infected with Plasmodium berghei ANKA at 90 mg/kg, intraperitoneally administered 64 hrs after infection measured after 2 hrs; format: ADME, organism-based; set-up: dose 90 mg/kg, route intraperitoneal; settings: ip; summary of the method: as §2
[8] = AUC in Swiss mice (Mus musculus) infected with Plasmodium berghei ANKA at 90 mg/kg, intraperitoneally administered 64 hrs after infection; format: ADME, organism-based; set-up: dose 90 mg/kg, route intraperitoneal; settings: plasma, ip; summary of the method: as §2
Mus musculus [9] = experiment: Apparent volume of distribution in Swiss mice (Mus musculus) infected with Plasmodium berghei ANKA at 90 mg/kg, intraperitoneally administered 64 hrs after infection; format: ADME, organism-based; set-up: dose 90 mg/kg, route intraperitoneal; settings: in vivo, ip; summary of the method: as §2
[10] = Terminal half life in Swiss mice (Mus musculus) infected with Plasmodium berghei ANKA at 90 mg/kg, intraperitoneally by two compartment model assay; format: ADME, organism-based; set-up: dose 90 mg/kg, route intraperitoneal; settings: in vivo, ip, read-out: beta t1/2 (converted); summary of the method: as §2
Plasmodium berghei [11] = experiment: Antimalarial activity against chloroquine-sensitive Plasmodium berghei by Peters 4 day test; settings: 96 h
Plasmodium berghei [12] = experiment: Antiparasitic activity as parasitaemia after 36 hrs against Plasmodium berghei ANKA infected Swiss mice (Mus musculus) at 90 mg/kg intraperitoneal dose 64 hrs post infection; format: functional; summary of the method: as §1
[13] = Apparent clearance in healthy Swiss mouse at 90 mg/kg, ip; format: ADME, organism-based; set-up: dose 90 mg/kg, route intraperitoneal; settings: in vivo
Summary of the method: (§4)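 Uninfected male Swiss mice (6 weeks old) received a single i.p. dose of 2,700 μg piperaquine phosphate suspension (about 90 mg/kg). Cardiac-puncture blood was collected under pentobarbitone from n = 5 per time, 0 h to 25 days. Lithium heparin plasma was assayed by HPLC and normalized to a 90 mg/kg dose. Mean profiles were analysed noncompartmentally and by a two-compartment model (1/y2 weighting).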

[14] = Half life in healthy Swiss mouse at 90 mg/kg, ip; format: ADME, organism-based; set-up: dose 90 mg/kg, route intraperitoneal; settings: in vivo; summary of the method: as §4
[15] = Half life in Swiss mice (Mus musculus) infected with Plasmodium berghei ANKA at 90 mg/kg, intraperitoneally administered 64 hrs after infection; format: ADME, organism-based; set-up: dose 90 mg/kg, route intraperitoneal; settings: in vivo, ip; summary of the method: as §2
[16] = Plasma concentration in Swiss mice (Mus musculus) infected with Plasmodium berghei ANKA at 90 mg/kg, intraperitoneally administered 64 hrs after infection measured after 36 hrs; format: ADME, organism-based; set-up: dose 90 mg/kg, route intraperitoneal; settings: ip; summary of the method: as §2
Mus musculus [17] = experiment: Apparent volume of distribution in healthy Swiss mouse at 90 mg/kg, ip; format: ADME, organism-based; set-up: dose 90 mg/kg, route intraperitoneal; settings: in vivo; summary of the method: as §4
Plasmodium berghei [18] = experiment: Antiparasitic activity as survival at day 30 against Plasmodium berghei ANKA infected Swiss mice (Mus musculus) at 30 mg/kg intraperitoneal dose 64 hrs post infection; format: functional; summary of the method: as §3
[19] = Initial half life in healthy Swiss mouse at 90 mg/kg, ip by two compartment model assay; format: ADME, organism-based; set-up: dose 90 mg/kg, route intraperitoneal; settings: in vivo, read-out: alphat1/2 (converted); summary of the method: as §4
Plasmodium berghei [20] = experiment: Antiparasitic activity as survival at day 30 against Plasmodium berghei ANKA infected Swiss mice (Mus musculus) at 20-30 mg/kg intraperitoneal dose 64 hrs post infection; format: functional
[21] = Terminal half life in healthy Swiss mouse at 90 mg/kg, ip by two compartment model assay; format: ADME, organism-based; set-up: dose 90 mg/kg, route intraperitoneal; settings: in vivo, read-out: beta t1/2 (converted); summary of the method: as §4
[22] = Initial half life in Swiss mice (Mus musculus) infected with Plasmodium berghei ANKA at 90 mg/kg, intraperitoneally by two compartment model assay; format: ADME, organism-based; set-up: dose 90 mg/kg, route intraperitoneal; settings: in vivo, ip, read-out: alphat1/2 (converted); summary of the method: as §2
[23] = Toxicity in mouse; format: organism-based; settings: in vivo
Mus musculus [24] = experiment: Plasma concentration in Swiss mice (Mus musculus) infected with Plasmodium berghei ANKA at 90 mg/kg, intraperitoneally administered 64 hrs after infection measured after 2 to 7 days; format: ADME, organism-based; set-up: dose 90 mg/kg, route intraperitoneal; settings: in vivo, ip; summary of the method: as §2
[25] = Apparent clearance in Swiss mice (Mus musculus) infected with Plasmodium berghei ANKA at 90 mg/kg, intraperitoneally administered 64 hrs after infection; format: ADME, organism-based; set-up: dose 90 mg/kg, route intraperitoneal; settings: in vivo, ip; summary of the method: as §2
[26] = Terminal half life in adult human; format: ADME, organism-based; settings: in vivo, read-out: beta t1/2 (converted)
[27] = AUC in healthy Swiss mouse at 90 mg/kg, ip; format: ADME, organism-based; set-up: dose 90 mg/kg, route intraperitoneal; settings: plasma; summary of the method: as §4
Plasmodium berghei [28] = experiment: Antiparasitic activity as reduced parasitaemia against Plasmodium berghei ANKA infected Swiss mice (Mus musculus) at 10 mg/kg intraperitoneal dose 64 hrs post infection; format: functional, organism-based; set-up: dose 10 mg/kg; summary of the method: as §1
Plasmodium berghei [29] = experiment: Antiparasitic activity as reduced parasitaemia at day 3 against Plasmodium berghei ANKA infected Swiss mice (Mus musculus) at 30 mg/kg intraperitoneal dose 64 hrs post infection; format: functional, organism-based; set-up: dose 30 mg/kg; summary of the method: as §1
Plasmodium berghei [30] = experiment: Antiparasitic activity as reduced parasitaemia against Plasmodium berghei ANKA infected Swiss mice (Mus musculus) at 30 mg/kg intraperitoneal dose 64 hrs post infection; format: functional, organism-based; set-up: dose 30 mg/kg; summary of the method: as §1
Plasmodium berghei [31] = experiment: Antiparasitic activity as reduced parasitaemia after 24 hrs against Plasmodium berghei ANKA infected Swiss mice (Mus musculus) at 30 mg/kg intraperitoneal dose 64 hrs post infection; format: functional, organism-based; set-up: dose 30 mg/kg; summary of the method: as §1
Plasmodium berghei [32] = experiment: Antiparasitic activity as reduced parasitaemia against Plasmodium berghei ANKA infected Swiss mice (Mus musculus) at 90 mg/kg intraperitoneal dose 64 hrs post infection; format: functional, organism-based; set-up: dose 90 mg/kg; summary of the method: as §1
Plasmodium berghei [33] = experiment: Antiparasitic activity as reduced parasitaemia after 36 hrs against Plasmodium berghei ANKA infected Swiss mice (Mus musculus) at 10 mg/kg intraperitoneal dosed 64 hrs post infection; format: functional
Summary of the method: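 Male Swiss mice (5–6 weeks) infected i.p. with 10^7 P. berghei ANKA-parasitized erythrocytes from BALB/c donor blood diluted in citrate-phosphate-dextrose. Single i.p. dose given at 64 h, suspended in 50% glycerol/30% phosphate buffer pH 7.1/20% polysorbate 80, 100 µl. n = 14; vehicle controls n = 8. Parasitemia counted on methanol-fixed, May-Grünwald Giemsa tail-vein smears, expressed as fold decline from predose level.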

Plasmodium berghei [34] = experiment: Antiparasitic activity as parasitaemia after 4 days against Plasmodium berghei ANKA infected Swiss mice (Mus musculus) at 90 mg/kg intraperitoneal dose; format: functional; summary of the method: as §1
Plasmodium berghei [35] = experiment: Antiparasitic activity as parasitaemia at day 16 against Plasmodium berghei ANKA infected Swiss mice (Mus musculus) at 90 mg/kg intraperitoneal dose 64 hrs post infection; format: functional; summary of the method: as §1
Plasmodium berghei [36] = experiment: Antiparasitic activity as parasitaemia against Plasmodium berghei ANKA infected Swiss mice (Mus musculus) at 10 mg/kg intraperitoneal dose 64 hrs post infection; format: functional; summary of the method: as §1
Plasmodium berghei [37] = experiment: Antiparasitic activity as reduced parasitaemia at day 22-30 against Plasmodium berghei ANKA infected Swiss mice (Mus musculus) at 30 mg/kg intraperitoneal dose 64 hrs post infection; format: functional; set-up: scale not given: the % may be the effect or the level left; summary of the method: as §1
Plasmodium berghei [38] = experiment: Antiparasitic activity as median survival time against Plasmodium berghei ANKA infected Swiss mice (Mus musculus) at 10 mg/kg intraperitoneal dose 64 hrs post infection; format: functional; summary of the method: as §3
Plasmodium berghei [39] = experiment: Antiparasitic activity as peripheral parasitaemia 2 weeks after day 60 reinfection against Plasmodium berghei ANKA infected Swiss mice (Mus musculus) at 90 mg/kg intraperitoneal dose 64 hrs post infection; format: functional
Summary of the method: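 Swiss mice given a single i.p. 90 mg/kg piperaquine phosphate 64 h after P. berghei ANKA infection were reinoculated i.p. with 10^7 parasitized erythrocytes on day 60. Age-matched previously uninfected mice (untreated, vehicle, or drug on day 0) were inoculated alongside. Parasitemia was read daily from Giemsa-stained tail-blood films for 2 weeks.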

Plasmodium berghei [40] = experiment: Antiparasitic activity as parasitaemia at day 60 against Plasmodium berghei ANKA infected Swiss mice (Mus musculus) at 90 mg/kg intraperitoneal dose 64 hrs post infection; format: functional; summary of the method: as §1
Plasmodium berghei [41] = experiment: Antiparasitic activity as mean parasitaemia after 22 days against Plasmodium berghei ANKA infected Swiss mice (Mus musculus) at 30 mg/kg intraperitoneal dose 64 hrs post infection; format: functional; summary of the method: as §1
Plasmodium berghei [42] = experiment: Antiparasitic activity as median survival time after 30 days against Plasmodium berghei ANKA infected Swiss mice (Mus musculus) at 30 mg/kg intraperitoneal dose 64 hrs post infection; format: functional; summary of the method: as §3

C[C@H]1[C@@H](O)O[C@@H]2O[C@@]3(C)CC[C@H]4[C@H](C)CC[C@@H]1[C@@]24OO3 [ARTENIMOL]
fold change (FC) (Plasmodium berghei [1]): 11.9
Activity (Plasmodium berghei [2]): 4.6%

Clc1ccc2c(N3CCN(CCCN4CCN(c5ccnc6cc(Cl)ccc56)CC4)CC3)ccnc2c1 [PIPERAQUINE]
concentration at 1440 h [3]: 3 ng/mL
Activity (Plasmodium berghei [4]): 0%
half-life [5]: 14 days
concentration at 720 h [6]: > 10 ng/mL
concentration at 2 h [7]: 250 ng/mL
AUC at 64 h [8]: 27300 ng·h/mL
Vd (Mus musculus [9]): 1059 L/kg
half-life [10]: 15.4 days
ED50 (Plasmodium berghei [11]): 4.5 mg/kg
Activity (Plasmodium berghei [12]): 0.002%
CL/F [13]: 25.8 mL/min/kg
half-life [14]: 17.8 days
half-life [15]: 16.1 days
concentration at 36 h [16]: 45 ng/mL
Vd (Mus musculus [17]): 956 L/kg
Activity (Plasmodium berghei [18]): 70%
half-life [19]: 0.59 days
Activity (Plasmodium berghei [20]): 50%
half-life [21]: 20.7 days
half-life [22]: 0.35 days
LD50 [23]: 1100 mg/kg
Cp (Mus musculus [24]): 20 ng/mL
CL/F [25]: 31.7 mL/min/kg
half-life [26]: 23 days
AUC [27]: 33500 ng·h/mL

Clc1ccc2c(N3CCN(CCCN4CCN(c5ccnc6cc(Cl)ccc56)CC4)CC3)ccnc2c1
Activity (Plasmodium berghei [28]): Active
Activity (Plasmodium berghei [29]): Active
Activity (Plasmodium berghei [30]): Active
Activity (Plasmodium berghei [31]): Active
Activity (Plasmodium berghei [32]): Active

Clc1ccc2c(N3CCN(CCCN4CCN(c5ccnc6cc(Cl)ccc56)CC4)CC3)ccnc2c1.O=P(O)(O)O [PIPERAQUINE PHOSPHATE]
fold change (FC) (Plasmodium berghei [33]): 12.8
Activity (Plasmodium berghei [34]): >10%
Activity (Plasmodium berghei [35]): 1.8%
Activity (Plasmodium berghei [36]): 1.5%
Activity (Plasmodium berghei [37]): 0.1%
Activity (Plasmodium berghei [38]): 10 days
Activity (Plasmodium berghei [39]): <1%
Activity (Plasmodium berghei [40]): < 0.1%
Activity (Plasmodium berghei [41]): 11%
Activity (Plasmodium berghei [42]): 54 days
